Assay results from ChEMBL document CHEMBL1165926, “Synthesis and characterization of potent inhibitors of Trypanosoma cruzi dihydrofolate reductase” (Bioorg Med Chem, 2010).

Key:
[1] = biological target: T1, Bifunctional dihydrofolate reductase-thymidylate synthase (Trypanosoma cruzi, UniProt Q27793); test: Inhibition of Trypanosoma cruzi DHFR by Lineweaver-Burke plot
Outline: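 Recombinant bifunctional T. cruzi DHFR-TS; 50 mM Tris-HCl pH 7.0 with DHF, 100 µM NADPH and 0.5–1.0 µg enzyme; initial velocity followed at 340 nm for 30 s at 22.6 °C. Velocities taken at five DHF concentrations for each of three inhibitor concentrations; Ki read from Lineweaver–Burk plots.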

[2] = biological target: T1, Bifunctional dihydrofolate reductase-thymidylate synthase; test: Inhibition of Trypanosoma cruzi DHFR by spectrophotometric assay
Outline: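 Recombinant bifunctional T. cruzi DHFR-TS in 50 mM Tris-HCl pH 7.0 with DHF, 100 µM NADPH and 0.5–1.0 µg enzyme; velocity from absorbance at 340 nm over 30 s at 22.6 °C. IC50 from velocities at several inhibitor concentrations for each of three DHF concentrations, then averaged; Ki calculated from IC50. Triplicates, repeated on different days.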

Dihydrofolate reductase = biological target: T2, Dihydrofolate reductase (Homo sapiens, UniProt P00374); test: Inhibition of human DHFR by spectrophotometric assay
T2 sequence (P00374 whole entry): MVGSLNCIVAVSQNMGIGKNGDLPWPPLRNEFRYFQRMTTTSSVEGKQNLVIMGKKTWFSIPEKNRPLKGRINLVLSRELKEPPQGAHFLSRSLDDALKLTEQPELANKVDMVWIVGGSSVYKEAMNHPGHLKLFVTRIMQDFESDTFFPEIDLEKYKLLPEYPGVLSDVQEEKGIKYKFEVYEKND

T1 sequence (Q27793 whole entry): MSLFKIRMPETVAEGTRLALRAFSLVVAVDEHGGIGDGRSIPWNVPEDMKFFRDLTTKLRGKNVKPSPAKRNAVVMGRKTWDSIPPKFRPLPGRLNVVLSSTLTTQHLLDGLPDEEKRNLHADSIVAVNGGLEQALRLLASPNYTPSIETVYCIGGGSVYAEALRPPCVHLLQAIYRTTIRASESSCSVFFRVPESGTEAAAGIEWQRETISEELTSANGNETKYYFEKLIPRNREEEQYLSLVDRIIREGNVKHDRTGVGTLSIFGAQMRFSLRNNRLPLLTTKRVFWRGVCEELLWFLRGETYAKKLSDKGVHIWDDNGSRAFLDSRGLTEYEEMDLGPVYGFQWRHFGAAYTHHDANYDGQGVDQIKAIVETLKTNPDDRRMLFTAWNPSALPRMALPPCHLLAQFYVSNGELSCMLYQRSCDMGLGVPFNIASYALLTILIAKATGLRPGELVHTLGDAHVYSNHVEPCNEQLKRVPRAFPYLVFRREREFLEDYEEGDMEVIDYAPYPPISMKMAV

`COc1ccc(NCc2ccc3nc(N)nc(N)c3c2)cc1OC` gave a Ki [1] of 4.75 nM, an IC50 [2] of 27.1 nM and a Ki [2] of 1.6 nM. The IC50 (Dihydrofolate reductase) was 85.5 nM and the Ki (Dihydrofolate reductase) was 11.8 nM.

Work on `CCCN(Cc1ccc2nc(N)nc(N)c2c1)c1ccc(OC)c(OCCCCC(=O)OC)c1` yielded an IC50 [2] of 422 nM, a Ki [2] of 24.9 nM and an IC50 (Dihydrofolate reductase) of 1340 nM. The Ki (Dihydrofolate reductase) was 188 nM.

`COc1ccc(NCc2ccc3nc(N)nc(N)c3c2)cc1OCCCC(=O)O` showed an IC50 [2] of 61 nM, a Ki [2] of 3.6 nM and an IC50 (Dihydrofolate reductase) of 357 nM. For the same compound, the Ki (Dihydrofolate reductase) was 49.8 nM.

`COC(=O)CCCCOc1cc(NCc2ccc3nc(N)nc(N)c3c2)ccc1OC` showed an IC50 [2] of 27 nM, a Ki [2] of 1.6 nM and an IC50 (Dihydrofolate reductase) of 93.5 nM. For the same compound, the Ki (Dihydrofolate reductase) was 13 nM.

In the case of `COC(=O)c1ccc(COc2cc(NCc3ccc4nc(N)nc(N)c4c3)ccc2OC)cc1`, the IC50 [2] is reported as 57.5 nM, the Ki [2] is reported as 3.3 nM and the IC50 (Dihydrofolate reductase) is reported as 175 nM. It also gave a Ki (Dihydrofolate reductase) of 24.5 nM.

In the case of `CCOC(=O)CCCOc1cc(NCc2ccc3nc(N)nc(N)c3c2)ccc1OC`, the Ki [1] is reported as 5.68 nM, the IC50 [2] is reported as 23.8 nM and the Ki [2] is reported as 1.3 nM. The IC50 (Dihydrofolate reductase) was 68.3 nM and the Ki (Dihydrofolate reductase) was 9.6 nM.

For `COc1cc(NCc2ccc3nc(N)nc(N)c3c2C)cc(OC)c1OC` [TRIMETREXATE], the IC50 [2] was 20.2 nM and the Ki [2] was 6.6 nM.
